Data set [1] concerns Jurkat. As to the kind of experiment: Potency index, ratio of 3'-Deoxyadenosine LC50 to test compound LC50 for cytotoxicity against human Jurkat cells assessed as cell death incubated for 72 hrs by MTS assay. The class given is functional. On the technique in general: Tetrazolium dyes change colour on reduction, which living cells bring about.
The next data set deals with MOLT-4. As to the kind of experiment: Cytotoxicity against human MOLT-4 cells assessed as cell death incubated for 72 hrs by MTS assay. The class given is functional. The settings on record: read-out: LC50 (the source's name). An outline of the steps:
(§1)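 Contracted MTS assay. Cells seeded the day before treatment and exposed 72 h to nine serial concentrations (3.16-fold steps, top 198 μM), tested in duplicate. MTS added, then 4 h at 37 °C and absorbance read. LC50 is the concentration killing 50% of cells. MI% is the maximum inhibition over the tested range.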

Another data set relates to KG-1. Put plainly: Cytotoxicity against human KG-1 cells assessed as cell death incubated for 72 hrs by MTS assay. The class given is functional. An outline of the steps: as §1
Another data set has as its system K562. Put plainly: Cytotoxicity against human K562 cells assessed as maximum cell growth inhibition incubated for 72 hrs by MTS assay relative to control. The class given is functional. An outline of the steps: (§2)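 Cells from the 20-line panel were seeded the day before dosing, then exposed to compound for 72 h. MTS was added, followed by 4 h at 37 °C, and absorbance was read. Nine serial 3.16-fold dilutions were tested, top 198 μM, in duplicate. MI% is the maximum inhibitory effect across the tested concentration range.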

The test system of data set [2] is Jurkat. As to the kind of experiment: Cytotoxicity against human Jurkat cells assessed as maximum cell growth inhibition incubated for 72 hrs by MTS assay relative to control. The class given is functional. An outline of the steps: as §2
Data set [3] concerns HT-29. Put plainly: Cytotoxicity against human HT-29 cells assessed as maximum cell growth inhibition incubated for 72 hrs by MTS assay relative to control. The class given is functional. An outline of the steps:
as §2

Data set [4] concerns RL. As to the kind of experiment: Cytotoxicity against human RL cells assessed as maximum cell growth inhibition incubated for 72 hrs by MTS assay relative to control. The class given is functional. An outline of the steps:
as §2

The next data set has as its system MCF7. Put plainly: Cytotoxicity against human MCF7 cells assessed as cell death incubated for 72 hrs by MTS assay. The class given is functional. The settings on record: read-out: LC50 (the source's name). An outline of the steps: as §1
Data set [5] can be described thus: Metabolic stability in pooled cryopreserved human hepatocytes assessed as intrinsic clearance measured per 10^6 cells at 1 uM incubated for 60 mins by HPLC-MS/MS analysis. The class given is ADME, cell-based, Hepatocyte. The settings on record: 1 h. The essentials:
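Pooled cryopreserved human hepatocytes were thawed, washed and resuspended in Krebs–Henseleit buffer, pH 7.3. Compound was added at 1 μM final and incubated 0 and 60 min at 37 °C/5% CO2. Reactions were stopped with acetonitrile, centrifuged, and the supernatant analysed by HPLC-MS/MS.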

In data set [6] the test system is HT-29. Put plainly: Cytotoxicity against human HT-29 cells assessed as cell death incubated for 72 hrs by MTS assay. The class given is functional. The settings on record: read-out: LC50 (the source's name). The essentials: as §1
Data set [7] concerns RL. Put plainly: Cytotoxicity against deoxynucleotidyl transferase-negative human RL cells assessed as cell death preincubated with adenosine kinase inhibitor, A-134974 for 5 mins followed by compound addition and […]. The class given is functional, cell-based.
For the next data set, the system named is Leukemic stem cell. Put plainly: Cytotoxicity against human leukemic stem cells (Lin-/CD34+/CD38-/CD123+) in myeloid leukemia cell line KG-1a assessed as reduction in LSC population at >1 uM incubated for 72 hrs.
The test system of data set [8] is RL. As to the kind of experiment: Cytotoxicity against deoxynucleotidyl transferase-negative human RL cells assessed as cell death preincubated with adenosine deaminase inhibitor, EHNA for 5 mins followed by compound addition and […]. The class given is functional, cell-based.
A further data set deals with SW-620. As to the kind of experiment: Cytotoxicity against human SW620 cells assessed as maximum cell growth inhibition incubated for 72 hrs by MTS assay relative to control. The class given is functional. An outline of the steps:
as §2

Structures are written as SMILES. Calls of active or inactive are those of the source. No cut-off for these calls is given here.

Regarding `C[C@@H](NP(=O)(OC[C@@H]1C[C@@H](O)[C@H](n2cnc3c(N)ncnc32)O1)Oc1cccc2ccccc12)C(=O)OCc1ccccc1` (some centres undefined), the RatioLC50 in the data set with Jurkat [1] is on record as 200. The CC50 is 320 nM in the data set with MOLT-4, 1390 nM with MCF7 and 7520 nM in the data set with HT-29 [6]. Also, in the data set with KG-1, the LC50 (commonly the concentration lethal to half of the exposed cells or organisms) was determined as 11030 nM. In addition, the Imax in the data set with K562 is given as 97%; in the data set on Jurkat [2], 100%; with HT-29 [3], 98%; in the data set with RL [4] it was 96%; with SW-620, 93%. Further, the CLint in [5] amounted to 20.8 µL/min/1e6 cells. For the same compound, the outcome in the data set on RL [7] and with RL [8] was Active. For the same compound, the result in the data set with Leukemic stem cell was inactive.

Source of the values: ChEMBL document CHEMBL5236602, “Synthesis and Characterization of NUC-7738, an Aryloxy Phosphoramidate of 3'-Deoxyadenosine, as a Potential Anticancer Agent” (J Med Chem, 2022).
